Data taken from ChEMBL document CHEMBL1165950, “Design and synthesis of new potent anticancer pyrazoles with high FLT3 kinase inhibitory selectivity” (Bioorg Med Chem, 2010).

What was measured:
Format in all cases: functional
A549 [1] = assay: Cytotoxicity against human A549 cells assessed as cell growth at 0.001 uM after 48 hrs by sulforhodamine B assay; conditions: A549, 48 h, read-out: Activity
In short: (§1)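 NCI-60 five-dose screen. Cells were grown in RPMI 1640 with 5% FBS and 2 mM L-glutamine, plated at 5000–40,000 cells/well and preincubated for 24 h. Time-zero plates were TCA-fixed. DMSO-solubilized drug was added at five concentrations (10-fold or ½-log serial dilutions) for 48 h at 37 °C, 5% CO2. Cells were TCA-fixed, stained with 0.4% SRB and read at 515 nm. Percent growth used time-zero, control and test absorbances.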

NCI-H322M [2] = assay: Cytotoxicity against human NCI-H322M cells assessed as cell growth at 0.001 uM after 48 hrs by sulforhodamine B assay; conditions: read-out: Activity
PC-3 = assay: Cytotoxicity against human PC3 cells assessed as cell growth at 0.001 uM after 48 hrs by sulforhodamine B assay; conditions: PC-3, 48 h, read-out: Activity
T47D [3] = assay: Cytotoxicity against human T47D cells assessed as cell growth at 1 uM after 48 hrs by sulforhodamine B assay; conditions: read-out: Activity
M14 [4] = assay: Cytotoxicity against human M14 cells assessed as cell growth at 1 uM after 48 hrs by sulforhodamine B assay; conditions: M14, 48 h, read-out: Activity
SW-620 [5] = assay: Growth inhibition of human SW620 cells after 48 hrs by sulforhodamine B assay; conditions: SW-620, 48 h; for CC50: read-out: LC50 (the source's name)
In short: (§2)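 NCI 60-cell screen, five-dose mode. Cells grown in RPMI 1640 with 5% FBS and 2 mM L-glutamine and plated at 5000-40,000 cells/well according to doubling time. After 24 h preincubation, a Tz plate was TCA-fixed. Five concentrations (10-fold or 1/2 log dilutions) were applied for 48 h at 37 °C. SRB staining read at 515 nm. IC50 taken from [(Ti-Tz)/(C-Tz)]×100 = 50.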

UO-31 = assay: Cytotoxicity against human UO31 cells assessed as cell growth at 0.001 uM after 48 hrs by sulforhodamine B assay; conditions: UO-31, 48 h, read-out: Activity
HCT-116 = assay: Growth inhibition of human HCT116 cells after 48 hrs by sulforhodamine B assay; conditions: HCT-116, 48 h; for CC50: read-out: LC50 (the source's name); in short: as §2
ACHN = assay: Growth inhibition of human ACHN cells after 48 hrs by sulforhodamine B assay
In short: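 NCI five-dose SRB assay in RPMI 1640 with 5% FBS and 2 mM L-glutamine. Cells were preincubated 24 h, then exposed 48 h at 37 °C to five concentrations (10-fold or half-log serial dilutions from DMSO stocks). TCA fixation, SRB staining, and absorbance at 515 nm followed. IC50 was taken where [(Ti−Tz)/(C−Tz)]×100 = 50, with Tz as time-zero cell density.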

LOX IMVI [6] = assay: Cytotoxicity against human LOXIMVI cells assessed as cell growth at 0.001 uM after 48 hrs by sulforhodamine B assay; conditions: read-out: Activity
SW-620 [7] = assay: Cytotoxicity against human SW620 cells assessed as cell growth at 1 uM after 48 hrs by sulforhodamine B assay; conditions: SW-620, 48 h, read-out: Activity
HT-29 = assay: Cytotoxicity against human HT-29 cells assessed as cell growth at 100 nM after 48 hrs by sulforhodamine B assay; conditions: HT-29, 48 h, read-out: Activity
SK-OV-3 = assay: Cytotoxicity against human SKOV3 cells assessed as cell growth at 0.01 uM after 48 hrs by sulforhodamine B assay; conditions: SK-OV-3, 48 h, read-out: Activity
HCC 2998 = assay: Cytotoxicity against human HCC2998 cells assessed as cell growth at 10 uM; conditions: read-out: Activity
In short: (§3)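 Single-dose NCI-60 screen at 10 µM. Cells were grown in RPMI 1640 with 5% FBS and 2 mM L-glutamine, then treated for 48 h at 37 °C. Protein was measured by SRB staining with absorbance at 515 nm. Percentage growth was recorded, and inhibition percentage was calculated as 100 minus growth percentage.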

OVCAR-8 = assay: Growth inhibition of human OVCAR8 cells after 48 hrs by sulforhodamine B assay; conditions: OVCAR-8, 48 h; for CC50: read-out: LC50 (the source's name); in short: as §2
M14 [8] = assay: Growth inhibition of human M14 cells after 48 hrs by sulforhodamine B assay; conditions: M14, 48 h; for CC50: read-out: LC50 (the source's name); in short: as §2
SF-268 = assay: Cytotoxicity against human SF268 cells assessed as cell growth at 0.001 uM after 48 hrs by sulforhodamine B assay; conditions: SF-268, 48 h, read-out: Activity
NCI-H460 = assay: Growth inhibition of human NCI-H460 cells after 48 hrs by sulforhodamine B assay; conditions: NCI-H460, 48 h; for CC50: read-out: LC50 (the source's name); in short: as §2
IGROV-1 = assay: Cytotoxicity against human IGROV1 cells assessed as cell growth at 0.001 uM after 48 hrs by sulforhodamine B assay; conditions: IGROV-1, 48 h, read-out: Activity
T47D [9] = assay: Cytotoxicity against human T47D cells assessed as cell growth at 10 uM after 48 hrs by sulforhodamine B assay; conditions: read-out: Activity
NCI/ADR-RES = assay: Cytotoxicity against human NCI/ADR-RES cells assessed as cell growth at 0.01 uM after 48 hrs by sulforhodamine B assay; conditions: read-out: Activity
OVCAR-4 = assay: Growth inhibition of human OVCAR4 cells after 48 hrs by sulforhodamine B assay; conditions: OVCAR-4, 48 h; for CC50: read-out: LC50 (the source's name); in short: as §2
BT-549 = assay: Cytotoxicity against human BT549 cells assessed as cell growth at 10 uM after 48 hrs by sulforhodamine B assay; conditions: BT-549, 48 h, read-out: Activity; in short: as §1
CAKI-1 = assay: Cytotoxicity against human Caki1 cells assessed as cell growth at 10 uM; conditions: read-out: Activity; in short: as §3
M14 [10] = assay: Cytotoxicity against human M14 cells assessed as cell growth at 100 nM after 48 hrs by sulforhodamine B assay; conditions: M14, 48 h, read-out: Activity
A549 [11] = assay: Cytotoxicity against human A549 cells assessed as cell growth at 10 uM after 48 hrs by sulforhodamine B assay; conditions: A549, 48 h, read-out: Activity; in short: as §1
LOX IMVI [12] = assay: Growth inhibition of human LOXIMVI cells after 48 hrs by sulforhodamine B assay; conditions: for CC50: read-out: LC50 (the source's name); in short: as §2
UACC-62 = assay: Cytotoxicity against human UACC62 cells assessed as cell growth at 1 uM after 48 hrs by sulforhodamine B assay; conditions: UACC-62, 48 h, read-out: Activity
MOLT-4 = assay: Cytotoxicity against human MOLT4 cells assessed as cell growth at 0.001 uM after 48 hrs by sulforhodamine B assay; conditions: MOLT-4, 48 h, read-out: Activity
NCI-H322M [13] = assay: Cytotoxicity against human NCI-H322M cells assessed as cell growth at 100 nM after 48 hrs by sulforhodamine B assay; conditions: read-out: Activity

SMILES: COc1cc(C)cc(-c2nn(CC#N)cc2-c2ccnc(-c3ccc(N(C)C)cc3)c2)c1
- growth at 0.001 µM (A549 [1]): 97%
- growth at 0.001 µM (NCI-H322M [2]): 99%
- growth at 0.001 µM (PC-3): 97%
- growth at 1 µM (T47D [3]): 10%
- growth at 1 µM (M14 [4]): -7%
- GI50 (SW-620 [5]): 0.332 µM
- TGI (SW-620 [5]): > 100 µM
- CC50 (SW-620 [5]): > 100 µM
- growth at 0.001 µM (UO-31): 90%
- GI50 (HCT-116): 0.353 µM
- TGI (HCT-116): 1.64 µM
- CC50 (HCT-116): > 100 µM
- GI50 (ACHN): 0.499 µM
- LC50 (concentration giving 50% net cell kill) (ACHN): > 100 µM
- TGI (ACHN): 12.4 µM
- growth at 0.001 µM (LOX IMVI [6]): 98%
- growth at 1 µM (SW-620 [7]): 19%
- growth at 0.1 µM (HT-29): 25%
- growth at 0.01 µM (SK-OV-3): 102%
- growth at 10 µM (HCC 2998): -46.5%
- GI50 (OVCAR-8): 0.522 µM
- TGI (OVCAR-8): 41.6 µM
- CC50 (OVCAR-8): > 100 µM
- GI50 (M14 [8]): 0.258 µM
- TGI (M14 [8]): 0.769 µM
- CC50 (M14 [8]): > 100 µM
- growth at 0.001 µM (SF-268): 103%
- CC50 (NCI-H460): 94.7 µM
- growth at 0.001 µM (IGROV-1): 103%
- growth at 10 µM (T47D [9]): -32%
- growth at 0.01 µM (NCI/ADR-RES): 99%
- GI50 (OVCAR-4): 0.549 µM
- TGI (OVCAR-4): > 100 µM
- CC50 (OVCAR-4): > 100 µM
- growth at 10 µM (BT-549): -30%
- growth at 10 µM (CAKI-1): 13.9%
- growth at 0.1 µM (M14 [10]): -12%
- growth at 10 µM (A549 [11]): -6%
- GI50 (LOX IMVI [12]): 0.681 µM
- TGI (LOX IMVI [12]): 14.8 µM
- CC50 (LOX IMVI [12]): > 100 µM
- growth at 1 µM (UACC-62): 12%
- growth at 0.001 µM (MOLT-4): 102%
- growth at 0.1 µM (NCI-H322M [13]): 49%

SMILES: Cc1cc(O)cc(-c2nn(CC#N)cc2-c2ccnc(-c3ccc(N(C)C)cc3)c2)c1
- growth at 0.001 µM (A549 [1]): 104%
- growth at 0.001 µM (NCI-H322M [2]): 94%
- growth at 0.001 µM (PC-3): 105%
- growth at 1 µM (T47D [3]): 5%
- growth at 1 µM (M14 [4]): -39%
- GI50 (SW-620 [5]): 2.83 µM
- TGI (SW-620 [5]): 17.5 µM
- CC50 (SW-620 [5]): > 100 µM
- growth at 0.001 µM (UO-31): 89%
- GI50 (HCT-116): 2.71 µM
- TGI (HCT-116): 10.4 µM
- CC50 (HCT-116): 41.9 µM
- GI50 (ACHN): 3.73 µM
- LC50 (concentration giving 50% net cell kill) (ACHN): > 100 µM
- TGI (ACHN): 23.7 µM
- growth at 0.001 µM (LOX IMVI [6]): 103%
- growth at 1 µM (SW-620 [7]): 10%
- growth at 0.1 µM (HT-29): 102%
- growth at 0.01 µM (SK-OV-3): 98%
- growth at 10 µM (HCC 2998): 53.5%
- GI50 (OVCAR-8): 4.2 µM
- TGI (OVCAR-8): 69.4 µM
- CC50 (OVCAR-8): > 100 µM
- GI50 (M14 [8]): 1.83 µM
- TGI (M14 [8]): 4.76 µM
- CC50 (M14 [8]): 20.4 µM
- growth at 0.001 µM (SF-268): 97%
- GI50 (NCI-H460): 2.79 µM
- TGI (NCI-H460): 10.2 µM
- CC50 (NCI-H460): 70.5 µM
- growth at 0.001 µM (IGROV-1): 107%
- growth at 10 µM (T47D [9]): -44%
- growth at 0.01 µM (NCI/ADR-RES): 96%
- GI50 (OVCAR-4): 4.85 µM
- TGI (OVCAR-4): > 100 µM
- CC50 (OVCAR-4): > 100 µM
- growth at 10 µM (BT-549): -43%
- growth at 10 µM (CAKI-1): 44.5%
- growth at 0.1 µM (M14 [10]): 82%
- growth at 10 µM (A549 [11]): -8%
- GI50 (LOX IMVI [12]): 5.13 µM
- TGI (LOX IMVI [12]): 17.8 µM
- CC50 (LOX IMVI [12]): 47.7 µM
- growth at 1 µM (UACC-62): 10%
- growth at 0.001 µM (MOLT-4): 100%
- growth at 0.1 µM (NCI-H322M [13]): 93%
